Assay results from ChEMBL document CHEMBL1125040, “Reversible inhibitors of the gastric (H+/K+)-ATPase. 1. 1-Aryl-4-methylpyrrolo[3,2-c]quinolines as conformationally restrained analogues of 4-(arylamino)quinolines” (J Med Chem, 1990).

What was measured:
Sus scrofa = species: Sus scrofa; test: In vitro inhibition of [14C]-aminopyrine accumulation was determined in gastric vesicles of pig with outside vesicle pH 7; conditions: Stomach
Rattus norvegicus [1] = test: In vivo inhibition of rat gastric secretion was determined at a dose of 10 uM/kg; type: functional, Stomach
Outline: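 Pentagastrin-stimulated lumen-perfused rats given a single iv bolus of 10 μmol/kg. Acid output measured in the gastric perfusate. Percent inhibition taken at peak inhibition relative to the secretory plateau immediately before dosing; mean of four rats ± SEM.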

Rattus norvegicus [2] = test: In vivo antisecretory activity was determined for inhibition of gastric secretion in rat; rats died at doses giving less than 50% inhibition; type: organism-based, Stomach
Rattus norvegicus [3] = test: In vivo antisecretory activity was determined for inhibition of gastric secretion in rat; type: functional; conditions: Stomach
Outline: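 Lumen-perfused rat stimulated with pentagastrin; compound given as iv bolus; acid output measured in gastric perfusate. Percent inhibition taken at peak inhibition versus secretory plateau just before dosing.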

[4] = pKa value was determined; type: physicochemical

SMILES | IC50 (Sus scrofa) | Inhibition (Rattus norvegicus [1]) | ED50 (Rattus norvegicus [2]) | ED50 (Rattus norvegicus [3]) | pKa [4]
COc1cccc2c3c(cnc12)CCCN3c1ccccc1C | 0.11 µM | 21% |  |  | 
COc1ccccc1N1CCc2c(C)nc3c(OC)cccc3c21 | 0.23 µM |  | Toxic |  | 
Cc1cccc(C)c1N1CCc2c(C)nc3ccccc3c21 |  | 18% |  |  | 
COc1cccc2c3c(c(C)nc12)CCN3c1ccccc1C | 0.036 µM |  |  | 19.8 µmol/kg | 9.5
COc1cccc2c3c(c(C)nc12)CCN3c1ccccc1 | 0.084 µM | 17% | Toxic |  | 
COc1cccc2c3c(c(C)nc12)CCN3Cc1ccccc1 | 1.6 µM | 0% | Toxic |  | 
Cc1ccccc1N1CCc2c(C)nc3c(O)cccc3c21 | 0.061 µM | 23% |  |  | 
COc1cccc2c1nc(C)c1ccn(-c3ccccc3C)c12 | 0.034 µM | 48% |  | 7.1 µmol/kg | 7.4
Cc1ccccc1N1CCc2c(C)nc3ccccc3c21 | 0.028 µM | 42% |  |  | 
Cc1ccccc1-n1c(S)nc2cnc3ccccc3c21 | > 30 µM |  |  |  | 
COc1cccc2c3c(c(C)[n+](C)c12)CCN3c1ccccc1C | 2.4 µM |  |  |  | 
Cc1ccccc1N1CCc2c(C)nc3c(C)cccc3c21 | 0.028 µM | 43% |  |  | 
Cc1ccccc1-n1cnc2cnc3ccccc3c21 | 2.23 µM |  |  |  | 
COc1ccc(N2CCc3c(C)nc4c(OC)cccc4c32)c(C)c1 |  | 45% |  |  | 
Cc1ccccc1N1CCc2c(C)nc3c(F)cccc3c21 |  | 26% |  |  | 
Cc1cc(O)ccc1N1CCc2c(C)nc3ccccc3c21 |  | 41% |  |  | 
COc1ccc(N2CCc3c(C)nc4ccccc4c32)c(C)c1 | 0.026 µM | 51% |  |  | 
Cc1ccccc1-n1nnc2cnc3ccccc3c21 | > 30 µM |  |  |  | 
Cc1ccccc1N1CCc2c1c1ccccc1[n+]([O-])c2C |  | 40% |  |  | 
Cc1nc2c(OCc3ccccc3)cccn2c1CC#N | 0.013 µM |  |  | 0.31 µmol/kg | 
CCOC(=O)c1cnc2c(OC)cccc2c1Nc1ccccc1C | 0.037 µM |  |  | 8.2 µmol/kg | 
COc1ccc2[nH]c([S+]([O-])Cc3ncc(C)c(OC)c3C)nc2c1 (centres undefined) [OMEPRAZOLE] |  |  |  | 0.45 µmol/kg | 
